Data: ChEMBL document CHEMBL5724801, “EUbOPEN Chemogenomics Library - Multiplex” (2024)
Where “and” joins values, the source holds several entries; their conditions need not be identical. Identical values can stand only once.

Tested on: Fibroblast
Experiment: Multiplex assay against human fibroblast
Format: toxicity, cell-based
Method in brief: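 At seeding, live cells were stained with Hoechst33342, BioTracker Green Microtubule Cytoskeleton Dye, MitoTracker Red and Annexin V Alexa Fluor 680. After compound addition they were imaged on a CQ1 microscope at 37°C and 5% CO2, and CellPathfinder machine-learning gating sorted them into Hoechst high-intensity objects or normal cells, with normal cells further split into healthy, pyknosed or fragmented nuclei and pyknosed cells into mitotic or apoptotic. Tubulin, mitochondrial-mass and membrane-permeability phenotypes are given as per cents of cells with healthy nuclei.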

[1] = 12 h, 1 µM, compound concentration 1 uM
[2] = 12 h, 10 µM, compound concentration 10 uM
[3] = 24 h, 1 µM, compound concentration 1 uM
[4] = 24 h, 10 µM, compound concentration 10 uM
[5] = 48 h, 1 µM, compound concentration 1 uM
[6] = 48 h, 10 µM, compound concentration 10 uM

Compound: C[C@@H]1CN(Cc2ccc(F)cc2)CCN1C(=O)COc1ccc(Cl)cc1NC(N)=O [BX 471 FREE BASE]
- Population Apoptotic (%) [1]: 23% and 38%
- Population Fragmented Nuclei (%) [1]: 10% and 26%
- Population Healthy Nuclei (%) [1]: 73% and 47%
- Population Hoechst High Intensity Objects (%) [1]: 3% and 7%
- Population Mitotic Cells (%) [1]: 76% and 61%
- Population Normal (%) [1]: 96% and 92%
- Population Pyknosed Nuclei (%) [1]: 15% and 26%
- Population Tubulin-Different-Phenotype (%) [1]: 35% and 48%
- Total Cell Count [1]: 138 and 182
- Population Apoptotic (%) [2]: 38% and 40%
- Population Fragmented Nuclei (%) [2]: 27% and 36%
- Population Healthy Nuclei (%) [2]: 45% and 27%
- Population Hoechst High Intensity Objects (%) [2]: 7% and 11%
- Population Mitotic Cells (%) [2]: 61% and 60%
- Population Normal (%) [2]: 92% and 88%
- Population Pyknosed Nuclei (%) [2]: 26% and 35%
- Population Tubulin-Different-Phenotype (%) [2]: 81% and 77%
- Total Cell Count [2]: 240 and 126
- Population Apoptotic (%) [3]: 52% and 51%
- Population Fragmented Nuclei (%) [3]: 13% and 20%
- Population Healthy Nuclei (%) [3]: 74% and 52%
- Population Hoechst High Intensity Objects (%) [3]: 0% and 6%
- Population Mitotic Cells (%) [3]: 47% and 48%
- Population Normal (%) [3]: 99% and 93%
- Population Pyknosed Nuclei (%) [3]: 11% and 27%
- Population Tubulin-Different-Phenotype (%) [3]: 33% and 52%
- Total Cell Count [3]: 147 and 160
- Population Apoptotic (%) [4]: 43% and 46%
- Population Fragmented Nuclei (%) [4]: 28% and 34%
- Population Healthy Nuclei (%) [4]: 43% and 36%
- Population Hoechst High Intensity Objects (%) [4]: 4% and 8%
- Population Mitotic Cells (%) [4]: 56% and 53%
- Population Normal (%) [4]: 95% and 91%
- Population Pyknosed Nuclei (%) [4]: 28% and 29%
- Population Tubulin-Different-Phenotype (%) [4]: 75% and 89%
- Total Cell Count [4]: 225 and 118
- Population Apoptotic (%) [5]: 55% and 63%
- Population Fragmented Nuclei (%) [5]: 16% and 31%
- Population Healthy Nuclei (%) [5]: 67% and 55%
- Population Hoechst High Intensity Objects (%) [5]: 5%
- Population Mitotic Cells (%) [5]: 45% and 36%
- Population Normal (%) [5]: 94% and 97%
- Population Pyknosed Nuclei (%) [5]: 15% and 13%
- Population Tubulin-Different-Phenotype (%) [5]: 40% and 54%
- Total Cell Count [5]: 138 and 172
- Population Apoptotic (%) [6]: 58% and 41%
- Population Fragmented Nuclei (%) [6]: 31% and 42%
- Population Healthy Nuclei (%) [6]: 49% and 42%
- Population Hoechst High Intensity Objects (%) [6]: 7% and 6%
- Population Mitotic Cells (%) [6]: 41% and 58%
- Population Normal (%) [6]: 92% and 93%
- Population Pyknosed Nuclei (%) [6]: 18% and 14%
- Population Tubulin-Different-Phenotype (%) [6]: 77% and 91%
- Total Cell Count [6]: 234 and 122

Compound: N#Cc1c(N)nc(SCc2csc(-c3ccc(Cl)cc3)n2)c(C#N)c1-c1ccc(OCCO)cc1 [CAPADENOSON]
- Population Apoptotic (%) [1]: 43% and 27%
- Population Healthy Nuclei (%) [1]: 80% and 43%
- Population Hoechst High Intensity Objects (%) [1]: 2% and 1%
- Population Membrane Permeable-Phenotype (%) [1]: 0% and 5%
- Population Mitochondria Different-Phenotype (%) [1]: 10% and 11%
- Population Mitotic Cells (%) [1]: 56% and 72%
- Population Normal (%) [1]: 97% and 98%
- Population Pyknosed Nuclei (%) [1]: 11% and 25%
- Population Tubulin-Different-Phenotype (%) [1]: 38% and 55%
- Total Cell Count [1]: 139 and 157
- Population Apoptotic (%) [2]: 31% and 41%
- Population Fragmented Nuclei (%) [2]: 23% and 41%
- Population Healthy Nuclei (%) [2]: 50% and 29%
- Population Hoechst High Intensity Objects (%) [2]: 1% and 8%
- Population Membrane Permeable-Phenotype (%) [2]: 0% and 20%
- Population Mitochondria Different-Phenotype (%) [2]: 10% and 14%
- Population Mitotic Cells (%) [2]: 68% and 58%
- Population Normal (%) [2]: 98% and 91%
- Population Pyknosed Nuclei (%) [2]: 25% and 29%
- Population Tubulin-Different-Phenotype (%) [2]: 80% and 97%
- Total Cell Count [2]: 172 and 128
- Population Apoptotic (%) [3]: 72% and 48%
- Population Healthy Nuclei (%) [3]: 80% and 44%
- Population Hoechst High Intensity Objects (%) [3]: 1% and 4%
- Population Membrane Permeable-Phenotype (%) [3]: 0% and 6%
- Population Mitotic Cells (%) [3]: 27% and 51%
- Population Normal (%) [3]: 98% and 95%
- Population Pyknosed Nuclei (%) [3]: 8% and 20%
- Population Tubulin-Different-Phenotype (%) [3]: 34% and 71%
- Total Cell Count [3]: 139 and 148
- Population Apoptotic (%) [4]: 38% and 41%
- Population Fragmented Nuclei (%) [4]: 26% and 43%
- Population Healthy Nuclei (%) [4]: 52% and 28%
- Population Hoechst High Intensity Objects (%) [4]: 2% and 6%
- Population Membrane Permeable-Phenotype (%) [4]: 0% and 17%
- Population Mitochondria Different-Phenotype (%) [4]: 26% and 25%
- Population Mitotic Cells (%) [4]: 61% and 58%
- Population Normal (%) [4]: 97% and 93%
- Population Pyknosed Nuclei (%) [4]: 20% and 27%
- Population Tubulin-Different-Phenotype (%) [4]: 67% and 94%
- Total Cell Count [4]: 179 and 131
- Population Apoptotic (%) [5]: 88% and 69%
- Population Fragmented Nuclei (%) [5]: 16% and 38%
- Population Healthy Nuclei (%) [5]: 77% and 43%
- Population Hoechst High Intensity Objects (%) [5]: 2%
- Population Membrane Permeable-Phenotype (%) [5]: 0% and 6%
- Population Mitochondria Different-Phenotype (%) [5]: 7% and 12%
- Population Mitotic Cells (%) [5]: 11% and 30%
- Population Normal (%) [5]: 97%
- Population Pyknosed Nuclei (%) [5]: 6% and 17%
- Population Tubulin-Different-Phenotype (%) [5]: 37% and 60%
- Total Cell Count [5]: 147 and 151
- Population Apoptotic (%) [6]: 81% and 36%
- Population Fragmented Nuclei (%) [6]: 32% and 57%
- Population Healthy Nuclei (%) [6]: 53% and 29%
- Population Hoechst High Intensity Objects (%) [6]: 2% and 0%
- Population Membrane Permeable-Phenotype (%) [6]: 0% and 11%
- Population Mitochondria Different-Phenotype (%) [6]: 32% and 30%
- Population Normal (%) [6]: 97% and 100%
- Population Pyknosed Nuclei (%) [6]: 14% and 13%
- Population Tubulin-Different-Phenotype (%) [6]: 78% and 95%
- Total Cell Count [6]: 187 and 142
